Sampled rows, rich in hits. Any-hit rate of the full collection: about 3.5%.
RGS4 inh = human RGS4 inhibition. P49798. HEK293 M3R/RGS4 inducible, Fluo-4 calcium flux; active compounds read high; triggered by carbachol at its EC20. B-score at 10 µM. actives 0.45% (n = 310,000). AID 463165;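 active = B-score, a plate-corrected calcium signal, over three deviations above library mean, with baseline fluorescence within five deviations of library mean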;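 also: RGS4 expression induced by doxycycline in cells with stable M3 receptor; B-score is computed from the integrated fluorescence ratio over baseline after carbachol; higher B-score means a larger calcium signal and so more RGS4 inhibition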
Target sequence (P49798 whole entry, looked up): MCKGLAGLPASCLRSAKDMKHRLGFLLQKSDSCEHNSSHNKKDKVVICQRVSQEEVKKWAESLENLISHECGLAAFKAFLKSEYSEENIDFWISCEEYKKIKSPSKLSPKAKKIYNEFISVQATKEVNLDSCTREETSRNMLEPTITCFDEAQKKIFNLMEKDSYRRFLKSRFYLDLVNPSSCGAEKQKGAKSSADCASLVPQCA
RGS4 act = potentiators or activators of RGS4. HEK293 M3R/inducible RGS4, carbachol calcium flux Fluo4; active compounds read low. B-score at 10 µM. actives 0.92% (n = 310,000);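 active = B-score of the integrated calcium signal more than 4 SD below the library mean, with starting fluorescence not abnormally high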;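 also: negative B-score means reduced calcium response which marks RGS4 activation or potentiation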
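test system = M3R-expressing HEK293 line, RGS4 induced by doxycycline | probe or stimulus = carbachol at ECmax as muscarinic agonist stimulus | timing = dye loading 30 min 37 °C, buffer rest 30 min RT | signal = calcium dye Fluo4 fluorescence | evaluation = B score from integrated fluorescence ratio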
MrgX1 ag = human MrgX1 receptor agonism, primary screen; Q96LB2; MrgX1-HEK293 cells, Fluo-4 calcium fluorescence, agonist mode; active compounds read high; B-score at 10 µM; actives 0.44% (n = 310,000); AID 588627;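 active = calcium response B-score plate-corrected fluorescence ratio at least 3 library SD, with starting fluorescence B-score inside 5 SD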
Target sequence (Q96LB2 whole entry, looked up): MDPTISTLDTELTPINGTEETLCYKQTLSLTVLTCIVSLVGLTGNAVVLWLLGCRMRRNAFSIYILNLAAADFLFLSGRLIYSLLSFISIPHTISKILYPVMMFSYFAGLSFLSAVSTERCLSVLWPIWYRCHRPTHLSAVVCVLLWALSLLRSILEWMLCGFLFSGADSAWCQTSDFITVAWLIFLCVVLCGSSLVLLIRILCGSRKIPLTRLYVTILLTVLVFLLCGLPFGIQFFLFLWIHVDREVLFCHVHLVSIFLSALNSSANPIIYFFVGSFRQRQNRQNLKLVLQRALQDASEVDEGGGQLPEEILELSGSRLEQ
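Test system: Stable human MrgX1 HEK293 cell line | Schedule: Overnight plating before 1 h dye loading | Read-out basis: Baseline-normalised fluorescence change ratio, B-scored | Detection: Kinetic calcium dye fluorescence, Fluo-4 NW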
MrgX1 antag = blocks BAM8-22 activation of human MrgX1 receptor | actives 1.3% (n = 310,000) | MRGX1-HEK293 calcium flux, Fluo-4, BAM8-22 antagonism; active compounds read low | B-score at 10 µM;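 active = calcium-response B-score plate-corrected more than 3 library SD below zero, starting fluorescence within 5 deviations, no agonist response on first addition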;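 also: peak minus trough fluorescence over baseline after final BAM8-22 challenge near maximal dose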
MrgX1 PAM = allosterically activates human MrgX1 receptor signaling; MrgX1-HEK293, Fluo-4 calcium flux, FDSS; active compounds read high; B-score at 10 µM; actives 0.63% (n = 310,000);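 active = plate-corrected calcium response at least 3 library SD above typical, normal starting fluorescence, not activating the receptor alone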;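 also: compound read alongside a low EC10 to EC30 dose of BAM8-22 agonist; peak minus trough fluorescence over baseline measured at the second addition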
RGS4 block valid = validation of RGS4 inhibitors | actives 65% (n = 1,700) | shares compounds with RGS4 inh | HEK293 M3R/RGS4, carbachol calcium Fluo-4 fluorescence; carbachol added at its EC20; 0 = buffer wells, 100 = carbachol control | calcium response, % at 10 µM;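 active = duplicate-averaged calcium response above the buffer-only control mean plus 5 SD of those controls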;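 also: integrated fluorescence ratio F max minus min over baseline F0; higher response in RGS4-induced cells means RGS4 inhibition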
RGS4 uninduced = counter-screen for RGS4 inhibitors: effect in non-induced cells | activity (percent), % at 10 µM | shares compounds with RGS4 inh | HEK293 M3R non-induced, carbachol calcium Fluo-4; submaximal (EC20) carbachol stimulus; buffer wells 0%, carbachol control wells 100% | actives 20% (n = 1,900) | AID 493000; call rule not given here;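 also: RGS4 induction absent so cells express M3R without RGS4; higher means more calcium signal and flags a non-specific hit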
M3R basal Ca ctr = second counter-screen for RGS4 inhibitors: non-induced cells without carbachol | actives 22% (n = 1,900) | calcium response (agonist-mode artifact), % at 10 µM | AID 493001 | HEK293 M3R/RGS4 non-induced, Fluo-4 calcium, no carbachol; normalised: buffer wells 0%, carbachol wells 100% | shares compounds with RGS4 inh;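 active = duplicate-averaged calcium rise in uninduced cells above buffer wells' mean plus 5 SD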
MrgX1 ag confirm = human MrgX1 agonism, re-confirmation screen; shares compounds with MrgX1 ag; MrgX1-HEK293, Fluo-4 calcium fluorescence, FDSS; activation, % at 10 µM; actives 78% (n = 600); AID 602412;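 active = calcium signal rise, corrected for plate position, at least 3 library SD high, with starting brightness within 5 such deviations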
MrgX1 allo conf = human MrgX1 positive allosteric modulation, re-confirmation | shares compounds with MrgX1 PAM | MrgX1-HEK293, Fluo-4 calcium fluorescence, FDSS | activation (ratio percentage), % at 10 µM | actives 13% (n = 1,200) | AID 602413;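 active = ratio at least 3 SD above the weak peptide control, stable starting fluorescence, no direct agonism earlier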;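 also: compound followed by low BAM8-22 agonist challenge near EC20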
MrgX1 antag conf = reconfirmed antagonist of human MrgX1 receptor signaling; shares compounds with MrgX1 antag; MrgX1-HEK293, BAM8-22 calcium flux, Fluo-4; active compounds read low; remaining BAM8-22 calcium response % of control (active compounds read low), % at 10 µM; actives 19% (n = 2,300); AID 602420;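 active = remaining agonist calcium response no higher than 100% minus 3 SD of agonist-only control wells, with starting fluorescence near control levels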;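 also: agonist BAM8-22 given at a near maximal EC90 to ECmax level; peak minus minimum fluorescence divided by baseline after agonist addition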
HEK293 Ca flux = MrgX1 antagonist counter-screen hit in parental HEK293 cells; fluorescence ratio F(max-min)/F0 at 10 µM; actives 2% (n = 4,000); Fluo-4 calcium fluorescence, FDSS; shares compounds with MrgX1 antag;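 active = duplicate-averaged calcium fluorescence ratio at least three times the standard deviation of buffer wells, a nonspecific response in parental cells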
HEK293 Ca counter = counter-screen for MrgX1 allosteric activators: effect in parental HEK293 cells. shares compounds with MrgX1 antag. parental HEK293 calcium flux, Fluo-4 fluorescence ratio; active compounds read high. fluorescence ratio F(max-min)/F0 at 10 µM. actives 0.4% (n = 4,000);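 active = calcium fluorescence ratio, averaged over duplicates, at least 3 SD of the buffer-well ratio, meaning a nonspecific response in receptor-free cells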;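 also: untransfected parental HEK293 lacking MrgX1 used as counterscreen for MrgX1 allosteric activators; fluorescence change taken during the second addition on a kinetic imager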
HEK293 Ca cntr2 = MrgX1 activator counter-screen hit in parental HEK293 cells; shares compounds with MrgX1 antag; Fluo-4 calcium fluorescence (FDSS); active compounds read high; fluorescence ratio F(max-min)/F0 at 10 µM; actives 8.7% (n = 4,000);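 active = calcium fluorescence ratio at least three times the spread of buffer wells, meaning a non-specific response in parental cells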
* hit, by the source's call; i = inactive; nt = no result shown.

SMILES	RGS4 inh	RGS4 act	MrgX1 ag	MrgX1 antag	MrgX1 PAM	RGS4 block valid	RGS4 uninduced	M3R basal Ca ctr	MrgX1 ag confirm	HEK293 Ca flux	HEK293 Ca counter	HEK293 Ca cntr2	others
Cc1ccc(S(=O)(=O)CCC(=O)c2ccc(O)cc2O)cc1	24.5*	i	30.1*	i	i	62.0%*	46.0%*	i	126.9%*	i	i	i
CC(=O)CS(=O)(=O)c1ccc(Oc2ccc(S(=O)(=O)CC(C)=O)cc2)cc1	i	i	i	i	i	nt	nt	nt	nt	nt	nt	nt
N#Cc1c(-c2c(Cl)cccc2Cl)noc1/C=C/Nc1ccc(C(=O)O)cc1	5.44*	i	i	i	11.5*	18.0%*	i	i	nt	i	i	i	MrgX1 allo conf=i
CCOC(=O)C1=C(O)/C(=C\c2cccc(OC)c2)N=C1C	13.9*	i	31.8*	i	i	47.0%*	i	i	158.3%*	i	i	i
O=C(CCl)N(c1ccc(Cl)cc1)c1c[nH]c2ccccc12	i	i	29.8*	i	i	nt	nt	nt	145.7%*	i	i	i
COC(CNC(=O)C1CCN(S(=O)(=O)c2cccc3nsnc23)CC1)OC	i	i	i	i	i	nt	nt	nt	nt	nt	nt	nt
Nc1ccc(-c2cc(-c3cccc(N)c3)nc(-c3ccccc3)n2)cc1	i	i	i	i	i	i	i	i	nt	nt	nt	nt
COC(=O)C1=C(C)N=C2SC(C#N)=C(N)N2C1c1ccc(OCc2ccccc2)cc1 (stereo not drawn)	i	i	i	i	i	nt	nt	nt	nt	nt	nt	nt
COc1ccc(C2(C)NC(=O)N(CC(=O)Nc3cccnc3Cl)C2=O)cc1 (stereo not drawn)	i	i	i	i	i	nt	nt	nt	nt	nt	nt	nt
CC1CCCCN1S(=O)(=O)Cc1ccccc1Cl (stereo not drawn)	i	i	i	i	i	nt	nt	nt	nt	nt	nt	nt
N#Cc1cn(Cc2ccccc2)c2ccccc12	i	i	29.9*	i	i	nt	nt	nt	161.0%*	i	i	i
O=C(CNCC1(N2CCOCC2)CCCCC1)Nc1ccc(Cl)cc1	i	i	74*	i	i	nt	nt	nt	i	i	i	i
O=C(NNC(=S)NC(=O)C12CC3CC(CC(C3)C1)C2)c1ccncc1	i	i	117*	i	i	nt	nt	nt	600.4%*	i	i	121*
CCOC(=O)C(=O)C1=C(N2CCOCC2)/C(=C\c2ccc(F)cc2)CC1	7.7*	i	26.8*	i	i	7.0%*	i	21.0%*	219.9%*	i	i	45.4*
Cc1ccccc1Nc1nc(N)nc(-c2oc3ccccc3c2C)n1	5.98*	i	i	i	47.2*	27.0%*	41.5%*	i	nt	i	i	i	MrgX1 allo conf=33.4%*
Cc1occc1C(=O)NNC(=S)NC(=O)COc1ccc(Cl)cc1Cl	i	-9.05*	70.9*	i	i	nt	nt	nt	193.4%*	i	i	i
CCOC(=O)C1=C(c2ccccc2)NC(=S)NC1c1cccc([N+](=O)[O-])c1 (stereo not drawn)	i	i	i	i	i	nt	nt	nt	nt	nt	nt	nt
COc1ccc(N(C=O)C(C(=O)Nc2c(C)cccc2C)c2ccccc2)cc1 (stereo not drawn)	i	i	i	i	i	nt	nt	nt	nt	nt	nt	nt
COCCNC(=S)N(CCCO)Cc1cc2cc3c(cc2[nH]c1=O)OCCO3	i	i	i	i	i	i	i	i	nt	nt	nt	nt
Cc1cccc2c1Sc1ccccc1CC2=O	i	i	33.2*	i	i	nt	nt	nt	112.8%*	i	i	i
Nc1ncnc2c1ncn2C1OC(CO)C(O)C1O (stereo not drawn)	9.44*	i	i	i	9.39*	41.0%*	71.0%*	i	nt	i	i	i	MrgX1 allo conf=i
O=C1NC2(CCCCCC2)Oc2ccccc21	i	i	i	i	i	nt	nt	nt	nt	nt	nt	nt
CCOC(=O)[C@@H]1[C@H]2COc3ccccc3[C@@H]2N2C(=O)N(c3ccc(Cl)cc3)C(=O)[C@@]12C	i	i	i	-8.06*	i	i	i	i	nt	i	i	i	MrgX1 antag conf=i
Cc1ccc2c(c1)N(CC(=O)Nc1ncccc1C)C(=O)C(C(C)C)O2 (stereo not drawn)	i	i	i	i	i	nt	nt	nt	nt	nt	nt	nt
Cc1ccc(Sc2cc(C)nc(-c3ccccn3)n2)cc1	i	i	31.3*	i	i	nt	nt	nt	209.5%*	i	i	i
CCOC(=O)Cc1csc(N/C(=N/S(=O)(=O)c2ccc(F)cc2F)c2ccccc2)n1	i	i	30*	i	i	nt	nt	nt	181.5%*	i	i	i
COc1cccc(NC(=O)CN2C(=O)NC(C)(c3ccc(C)cc3)C2=O)c1 (stereo not drawn)	i	i	i	i	i	nt	nt	nt	nt	nt	nt	nt
CCCCS(=O)(=O)Nc1ccc2c(c1)ncn2C1CCCCC1	i	i	34.9*	i	i	nt	nt	nt	213.6%*	i	i	50.8*
CCn1c(-c2ccc(N)cc2)nc2ccccc21	i	i	i	i	i	nt	nt	nt	nt	nt	nt	nt

From PubChem
